In ChEMBL document CHEMBL1149869, “Antifungal and antimycobacterial activity of 1-(3,5-diaryl-4,5-dihydro-1H-pyrazol-4-yl)-1H-imidazole derivatives” (2008) one finds MIC data, which are given here for 23 molecules.

Holding throughout (type): functional
Assay [1] concerns Mycobacterium tuberculosis. Kind of assay: Antitubercular activity against Mycobacterium tuberculosis H37Rv micro-dilution Resazurin assay. The procedure, abridged: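 Microdilution Resazurin assay (MRA) run for 1 week against reference strain M. tuberculosis H37Rv. Compound stocks were 2 mg/mL in DMSO, with DMSO tested up to 2% (v/v). MIC was the lowest concentration preventing the blue-to-pink Resazurin colour change, read visually twice in duplicate experiments. Viable counts on agar from control and test wells.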
For orientation: Dilution methods test growth across graded concentrations, often in twofold steps.

In assay [2] the test system is Candida albicans. Kind of assay: Antifungal activity against Candida albicans 685 after 24 hrs. Put shortly:
(§1)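 Clinical isolate C. albicans 685 tested by NCCLS (1997) reference broth method; compound stocks 2 mg/mL in DMSO; miconazole and amphotericin B as standards; MIC read after 24 and 48 h incubation, each determined twice in duplicate experiments.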

Assay [3] concerns Candida albicans. Kind of assay: Antifungal activity against Candida albicans 685 after 48 hrs. Put shortly:
as §1

SMILES strings stand for the structures. Values after ≈ are worked out from the molar mass of the structure shown.

Consider `CN1N=C(c2ccc(Br)cc2)[C@@H](n2ccnc2)[C@H]1c1ccc(Br)cc1` (racemic), for which the MIC – broadly, the smallest concentration in the dilution series that meets the test's criterion for growth inhibition – in assay [1] came out at 8 µg/mL (≈ 17.4 µM); against Candida albicans [2], 0.06 µg/mL (≈ 0.13 µM); in the assay with Candida albicans [3] it was 0.06 µg/mL (≈ 0.13 µM).

With `Cc1ccc(C2=NN(C)[C@H](c3ccc(C)cc3)[C@@H]2n2ccnc2)cc1` (racemic), the results for the MIC (in assay [1]; in the assay with Candida albicans [2]; against Candida albicans [3]) were 16 µg/mL (≈ 48.4 µM), 4 µg/mL (≈ 12.1 µM) and 64 µg/mL (≈ 194 µM), respectively.

Take `Brc1ccc(C2=NN[C@H](c3ccc(Br)cc3)[C@H]2n2ccnc2)cc1` (racemic): the minimal inhibitory concentration (MIC) in assay [1] came out at 8 µg/mL (≈ 17.9 µM); against Candida albicans [2] it was 4 µg/mL (≈ 8.97 µM); with Candida albicans [3] it was 8 µg/mL (≈ 17.9 µM).

Take `Clc1ccc(C2=NN[C@H](c3ccc(Cl)cc3)[C@H]2n2ccnc2)cc1` (racemic): the results for the minimal inhibitory concentration (MIC) (in assay [1]; in the assay with Candida albicans [2]; against Candida albicans [3]) were 8 µg/mL (≈ 22.4 µM), 4 µg/mL (≈ 11.2 µM) and 16 µg/mL (≈ 44.8 µM), respectively.

Regarding `Clc1ccc(C2=NN[C@H](c3ccc(Cl)cc3Cl)[C@H]2n2ccnc2)c(Cl)c1` (racemic), the figures for the MIC (in assay [1]; with Candida albicans [2]; in the assay with Candida albicans [3]) were 8 µg/mL (≈ 18.8 µM), 8 µg/mL (≈ 18.8 µM) and 64 µg/mL (≈ 150 µM), respectively.

`CN1N=C(c2ccc(Cl)cc2)[C@@H](n2ccnc2)[C@H]1c1ccc(Cl)cc1` (racemic): the MIC in assay [1] is 8 µg/mL (≈ 21.5 µM); against Candida albicans [2], 0.06 µg/mL (≈ 0.162 µM); in the assay with Candida albicans [3] it was 0.06 µg/mL (≈ 0.162 µM).

`CN1N=C(c2ccc(Cl)cc2Cl)[C@@H](n2ccnc2)[C@H]1c1ccc(Cl)cc1Cl` (racemic): the MIC in assay [1] was found to be 16 µg/mL (≈ 36.4 µM); against Candida albicans [2] it was 0.12 µg/mL (≈ 0.273 µM); against Candida albicans [3], 32 µg/mL (≈ 72.7 µM).

Take `Cc1ccc(C2=NN[C@@H](c3ccc(C)cc3)[C@@H]2n2ccnc2)cc1` (racemic): the MIC is 16 µg/mL (≈ 50.6 µM) in assay [1], 8 µg/mL (≈ 25.3 µM) with Candida albicans [2] and 64 µg/mL (≈ 202 µM) in the assay on Candida albicans [3].

`c1ccc(C2=NN(c3ccccc3)[C@H](c3ccccc3)[C@H]2n2ccnc2)cc1` (racemic): the values for the MIC (in assay [1]; in the assay with Candida albicans [2]; against Candida albicans [3]) were 8 µg/mL (≈ 22 µM), 0.06 µg/mL (≈ 0.165 µM) and 1 µg/mL (≈ 2.74 µM), respectively.

As to `Cc1ccc(C2=NN(c3ccccc3)[C@H](c3ccc(C)cc3)[C@H]2n2ccnc2)cc1` (racemic), the minimum inhibitory concentration (MIC) was determined as 4 µg/mL (≈ 10.2 µM) in assay [1], 8 µg/mL (≈ 20.4 µM) against Candida albicans [2] and 64 µg/mL (≈ 163 µM) with Candida albicans [3].

For `Brc1ccc(C2=NN(c3ccccc3)[C@H](c3ccc(Br)cc3)[C@H]2n2ccnc2)cc1` (racemic), the MIC in assay [1] amounted to 8 µg/mL (≈ 15.3 µM); against Candida albicans [2], 1 µg/mL (≈ 1.91 µM); against Candida albicans [3] it was 64 µg/mL (≈ 123 µM).

For the molecule `Clc1ccc(C2=NN(c3ccccc3)[C@H](c3ccc(Cl)cc3Cl)[C@H]2n2ccnc2)c(Cl)c1` (racemic), the MIC was 4 µg/mL (≈ 7.96 µM) in assay [1], 2 µg/mL (≈ 3.98 µM) with Candida albicans [2] and greater than 64 µg/mL in the assay with Candida albicans [3].

For the molecule `Cc1ccc(C2=NN(c3ccc(F)cc3)[C@H](c3ccc(C)cc3)[C@H]2n2ccnc2)cc1` (racemic), the MIC in assay [1] was 4 µg/mL (≈ 9.74 µM); with Candida albicans [2] it was 64 µg/mL (≈ 156 µM); against Candida albicans [3] it was 64 µg/mL (≈ 156 µM).

In the case of `Fc1ccc(N2N=C(c3ccc(Cl)cc3)[C@H](n3ccnc3)[C@H]2c2ccc(Cl)cc2)cc1` (racemic), the MIC in assay [1] was 4 µg/mL (≈ 8.86 µM); against Candida albicans [2] it was 2 µg/mL (≈ 4.43 µM); in the assay on Candida albicans [3], greater than 64 µg/mL.

In the case of `Fc1ccc(N2N=C(c3ccc(Br)cc3)[C@H](n3ccnc3)[C@H]2c2ccc(Br)cc2)cc1` (racemic), the minimum inhibitory concentration (MIC) is 4 µg/mL (≈ 7.4 µM) in assay [1], 8 µg/mL (≈ 14.8 µM) with Candida albicans [2] and greater than 64 µg/mL against Candida albicans [3].

Consider `Fc1ccc(N2N=C(c3ccccc3)[C@H](n3ccnc3)[C@H]2c2ccccc2)cc1` (racemic), for which the figures for the MIC (in assay [1]; against Candida albicans [2]; in the assay on Candida albicans [3]) were 8 µg/mL (≈ 20.9 µM), 0.06 µg/mL (≈ 0.157 µM) and 1 µg/mL (≈ 2.61 µM), respectively.

As to `Fc1ccc(N2N=C(c3ccc(Cl)cc3Cl)[C@@H](n3ccnc3)[C@@H]2c2ccc(Cl)cc2Cl)cc1` (racemic), the results for the MIC (in assay [1]; against Candida albicans [2]; in the assay with Candida albicans [3]) were 16 µg/mL (≈ 30.8 µM), 1 µg/mL (≈ 1.92 µM) and greater than 64 µg/mL, respectively.

For `Clc1ccc(C2=NN(c3ccccc3)[C@H](c3ccc(Cl)cc3)[C@H]2n2ccnc2)cc1` (racemic), the MIC in assay [1] came to 4 µg/mL (≈ 9.23 µM); against Candida albicans [2], 2 µg/mL (≈ 4.62 µM); with Candida albicans [3], 64 µg/mL (≈ 148 µM).

For the molecule `c1ccc(C2=NN[C@H](c3ccccc3)[C@H]2n2ccnc2)cc1` (racemic), the MIC in assay [1] was 16 µg/mL (≈ 55.5 µM); in the assay on Candida albicans [2] it was 16 µg/mL (≈ 55.5 µM); against Candida albicans [3], greater than 64 µg/mL.

`CN1N=C(c2ccccc2)[C@@H](n2ccnc2)[C@H]1c1ccccc1` (racemic): the MIC in assay [1] was determined as 8 µg/mL (≈ 26.5 µM); against Candida albicans [2], 1 µg/mL (≈ 3.31 µM); against Candida albicans [3], 64 µg/mL (≈ 212 µM).

As for `C[C@@H]1[C@H](O)[C@@H](C)/C=C/C=C/C=C/C=C/C=C/C=C/C=C/[C@H](O[C@@H]2O[C@H](C)[C@@H](O)[C@H](N)[C@@H]2O)C[C@@H]2O[C@](O)(C[C@@H](O)C[C@@H](O)[C@H](O)CC[C@@H](O)C[C@@H](O)CC(=O)O[C@H]1C)C[C@H](O)[C@H]2C(=O)O` [AMPHOTERICIN B], the minimal inhibitory concentration (MIC) against Candida albicans [2] and in the assay on Candida albicans [3] was 1 µg/mL (≈ 1.08 µM) in each case.

With `NNC(=O)c1ccncc1` [ISONIAZID], it took 0.5 µg/mL (≈ 3.65 µM) to inhibit growth in assay [1] (MIC).

For the molecule `Clc1ccc(COC(Cn2ccnc2)c2ccc(Cl)cc2Cl)c(Cl)c1` (stereo not given) [MICONAZOLE], the MIC in the assay on Candida albicans [2] stood at 0.06 µg/mL (≈ 0.144 µM); with Candida albicans [3], 0.12 µg/mL (≈ 0.288 µM).
